Screening data: PubChem BioAssay, several laboratories
Mot1-301 SUMO = blocks SUMOylation pathway, rescuing yeast Mot1-301 growth | S. cerevisiae Mot1-301 growth rescue, ATP luminescence, 38.5C; percent above DMSO median, 100 means doubled | actives 1% (n = 320,000) | AID 2716 | growth rescue, % at 18.8 µM;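 active = every valid replicate shows activation above 250% relative to neutral control wells; inactive = the rest, any valid replicate at or below 250%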;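 also: OY570 slx delta 5 strain wells were the positive control but not used for scaling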
Efflux pump mplx = antifungal efflux pump inhibition, Nile Red retention; S. cerevisiae Candida pump triplex; inhibition, % at 10 µM; actives 0.44% (n = 330,000);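 active = plate passing quality check with inhibition over a set limit, or well fluorescence over plate mean plus 4 SD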;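 also: Nile Red retained in pooled yeast measured as flow cytometry median fluorescence; 0% = buffer negative control and 100% = Enniatin B positive control; higher means more Nile Red kept so more efflux inhibition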
Cneo AK release = causes C. neoformans cell lysis | adenylate kinase release luminescence, 4 h; normalised: neutral wells 0, clomiphene wells 100 | lysis activity, % at 15 µM | actives 0.2% (n = 360,000) | AID 651654;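 active = mean lysis activity across replicates of at least 80%, whatever share of replicates individually reach that level; inactive = mean lysis activity below 80%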
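Schedule: static 4 h at 37 °C with compound, 1 h detection; system: C. neoformans cells; benchmarks: Clomiphene as positive control; buffer or medium: fresh YPD medium; measure: luminescence rise reflecting yeast cell lysis; measured by: luminescent adenylate kinase detection reagent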
C2C12 statin = protects C2C12 myotubes from simvastatin toxicity. ATP luminescence, 48 h; scaled: DMSO 0, geranylgeraniol control 100. rescue of ATP level, % at 7.49 µM. actives 0.78% (n = 330,000);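 active = mean ATP rescue above about 67%, or every replicate alone reaching that limit, limit read from the data, passing the limit was not always enough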;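 also: myotubes were challenged with 10 µM simvastatin during compound exposure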
* hit, by the source's call; · = not tested or not shown; + = active, no number; ! = repeats disagree. Rows were chosen to be rich in hits. Some 1.8% of all compounds tested hit in one or more screens of this group.

SMILES	Mot1-301 SUMO	Efflux pump mplx	Cneo AK release	C2C12 statin
CCCNC(=O)Nc1ccc2c(c1)C(=O)N(C)C[C@H](OC)[C@@H](C)CN(Cc1cccnc1)[C@H](C)CO2	·	·	81*	1
CC(NS(C)(=O)=O)C(c1cccs1)N1CCN(c2ccc(F)cc2)CC1 (stereo not given)	33	0	1	-11
CCOC(=O)n1c(=O)n(Cc2c(Cl)cccc2Cl)c2ccccc21	13	0	3	175*
CC(=O)c1sc(NC(=O)C2(F)C(F)(F)C(F)(F)C(F)(F)C(F)(F)C2(F)F)nc1C	-24	0	136*	-475
Cc1ccc(N(C(=O)CNC(=O)c2ccco2)C(C(=O)NC2CCCC2)c2ccncc2)cc1F (stereo not given)	14	0	-1	2
O=C(/C=C/c1ccccc1)Nc1cccnc1Oc1ccccc1F	16	0	-9	94*
Cc1c(C(=O)OCC(C)(C)CN(C)C)oc2ccccc12	8	0	-6	95*
CN1CCN(S(=O)(=O)c2ccc(Cc3ccc(S(=O)(=O)N4CCN(C)CC4)cc3)cc2)CC1	-15	0	·	82*
CC(OC(=O)C1CCCC1)C(=O)Nc1ncc(Cl)cc1Cl (stereo not given)	14	0	-1	2
CCCCOc1ccc(CC2CCC(=O)NC2=O)cc1 (stereo not given)	+	0	·	·
C[C@@H]1CN([C@H](C)CO)C(=O)c2cc(-c3ccccc3F)cnc2O[C@@H]1CN(C)C(=O)C1CCOCC1	·	·	1	17
O=C(Nc1ncn[nH]1)c1ccccc1O	-2	0	-2	-5
NC(=O)C1CCCN(C(=S)NCc2ccc3c(c2)OCO3)C1 (stereo not given)	4	0	·	·
NC(=O)C(Cc1ccccc1)N1C(=O)c2ccccc2C1=O (stereo not given)	10	0	-2	-2
C=C1CC(C)OC(c2ccccc2OCC(O)CN2CCCCC2)C1 (stereo not given)	·	0	3	115*
Cc1ccc(C)c(N2CCN(S(=O)(=O)c3c(C)noc3/C=C/N(C)C)CC2)c1	14	0.8*	-1	-11
Clc1ccc(-c2nnn(Cc3nc4ccccc4s3)n2)cc1	38	0	-2	0
CCC(CC)C(=O)Nc1cccc(/C(C)=N/NC(=O)c2ccccc2Cl)c1	2	0	1	112*
Cc1noc(C)c1S(=O)(=O)Nc1ccc2c(c1)CC(=O)N([C@H](C)CO)C[C@@H](C)[C@@H](CN(C)Cc1ccc(-c3ccccc3)cc1)O2	·	·	·	98*
O=C(C1CCN(c2ncnc3c2nc2n3CCCCC2)CC1)N1CCN(c2ccc(F)cc2)CC1	4	0	5	-7
CCC(=O)N(C)C[C@H]1Oc2cc(C#CC(C)(C)O)ccc2S(=O)(=O)N([C@@H](C)CO)C[C@@H]1C	·	·	98*	-13
O=C1c2ccccc2C(=O)N1c1ccccc1	·	·	-5	6
COc1ccc(/C=N/NC(=O)c2cccnc2)cc1CN1CCOCC1	-19	0	4	-2
Nc1nc(Nc2ccccc2F)nc(NCc2ccco2)c1[N+](=O)[O-]	304*	0	·	·
CCOc1ccccc1NC(=O)c1oc2ccccc2c1NC(=O)C1CCCO1 (stereo not given)	-12	0	2	12
SMILES	Mot1-301 SUMO	Efflux pump mplx	Cneo AK release	C2C12 statin
CO[C@@H]1CC[C@@H]2CCOc3c(C#N)cccc3C(=O)N(C)C[C@H](c3ccccc3)CC(=O)N(C)C[C@@H]1O2	·	·	83*	10
CC=Cc1ccc2n(c1=O)C[C@@H]1[C@@H](CO)[C@H](C(=O)N3CCc4ccccc4C3)N(C(=O)C3CC3)[C@H]21 (mixture of isomers)	·	·	97*	-4
Cc1ccc(C(=O)NNC(=O)C2CCN(Cc3ccc(Cl)c(Cl)c3)CC2)cc1	417	0	1	135*
CC(=O)c1ccc(-c2cc([C@H]3[C@H]4C=CC[C@@H](C)[C@@H]4C(=O)N3Cc3ccccc3)ccc2F)cc1	-11	0	0	160*
CCOC(=O)c1ccc(-c2ccc(/C=C(\C#N)C(=O)NCc3cccs3)o2)cc1	-11	0	-5	·
CCCCOc1ccc(OCCNC(=O)C2CCCN2C(=O)Nc2ccccc2)cc1 (stereo not given)	52	0	2	21
CC(C)CC(=O)c1c[nH]c(C(=O)NCCCn2ccnc2)c1	-5	0	-2	-1
C[C@@H]1CN([C@@H](C)CO)S(=O)(=O)c2ccc(-c3ccccc3)cc2O[C@H]1CN(C)C(=O)C1CCCCC1	·	·	112*	-18
O=S(=O)(CCN1CCN(c2ccccn2)CC1)c1ccc(F)cc1	-4	0	-1	5
CC(C)NC(=O)Nc1ccc2c(c1)C(=O)N([C@H](C)CO)C[C@@H](C)[C@H](CN(C)C(=O)Nc1ccccc1)OCCCC[C@@H](C)O2	·	·	118*	·
COc1ccc(OCc2cc(C(=O)NC3CCc4ccccc43)no2)c(Cl)c1 (stereo not given)	-7	0	-8	·
Cc1ccc(C(C[N+](=O)[O-])n2nc(C)cc2C)cc1 (stereo not given)	624*	0	0	0
O=C(CNC(=O)c1cncc(Br)c1)Nc1ccc(F)c(F)c1F	11	0	-3	5
CC(=O)Oc1cc(OC(C)=O)c2c(C)cc(=O)oc2c1	-2	0	6	97*
CCOc1ccc2nc(SCC#N)c(C#N)cc2c1	-10	0	1	80*
CCNc1nc(SCc2ccccc2)nc(N2CCOCC2)n1	-5	0	2	99*
CN(C)C(=O)c1ccc(-c2ccc([C@H]3[C@H](CO)N4CCCCN(CCC(F)(F)F)C[C@@H]34)cc2)cc1	·	·	96*	13
COc1ccc2nc(NC(=O)CSc3nnc(N)s3)sc2c1	57	0	0	·
CCOC(=O)NC(=O)c1cn(C(CC)CO)c(=O)[nH]c1=O (stereo not given)	-2	0	·	·
CCN(CC)C(=O)C(=O)N/N=C/c1ccc(Br)cc1	-21	0	-1	89*
Nc1c(C(=O)NCc2ccc3c(c2)OCO3)nnn1CC(=O)Nc1ccc(Br)cc1	-9	0	0	-69
Cc1ccc(C(=O)N/C(=C/c2ccc(Cl)cc2)C(=O)NCC2CCCO2)cc1 (stereo not given)	-21	0	·	·
COc1cccc(CN2C(=O)[C@H]3Cc4c([nH]c5ccccc45)C(C)(C)N3C2=O)c1	11	·	1	-3
CN1CCN(S(=O)(=O)c2ccc(Br)s2)CC1	-18	0	-1	1
CC(C)NC(=O)N(C)C[C@H]1Oc2ccc(NC(=O)Cn3cnnn3)cc2C(=O)N([C@H](C)CO)C[C@@H]1C	6	0	-1	2
O=C(COC(=O)c1cc(-c2ccco2)nc2ccccc12)NCc1ccccc1	1	0	-1	8
COc1ccc(C(=O)NC(=S)Nc2ccccc2N2CCOCC2)cc1Br	11	0	-2	·
